This note sets out measurements from ChEMBL document CHEMBL2057085, “Diazaspirocyclic compounds as selective ligands for the α4β2 nicotinic acetylcholine receptor” (Bioorg Med Chem Lett, 2012).

For test [1], the target named is T1, Neuronal acetylcholine receptor; alpha4/beta2 (Homo sapiens, UniProt P17787+P43681). Description: Displacement of [3H]-epibatidine from human nAChR alpha4beta2 expressed in human SH-EP1 cells. Type of test: cell-based. In outline: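 Radioligand binding using [3H]-epibatidine on human α4β2 nAChR expressed in SH-EP1 cells. Affinity reported as Ki, given as the mean.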
(In general: Displacement assays read how much labelled ligand stays bound in the presence of the test substance.)

Test [2] has as its target Neuronal acetylcholine receptor subunit alpha-7 (Homo sapiens, UniProt P36544). Description: Binding affinity to human nAChR alpha7 expressed in HEK cells coexpressing RIC3. It is filed as cell-based, HEK293. In outline: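 Binding measured at human α7 nAChR in HEK cells coexpressing RIC3. Affinity reported as Ki, given as the mean.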
The target in test [3] is T2, Neuronal acetylcholine receptor; alpha3/beta4 (Homo sapiens, UniProt P30926+P32297). Description: Binding affinity to human ganglionic nAChR alpha3beta4 expressed in human SHSY-5Y cells. It is filed as cell-based, SH-SY5Y. In outline: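 Binding measured on the α3β4 subtype endogenous to human SHSY-5Y clonal cells. Affinity reported as Ki, given as the mean.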
Test [4] deals with Acetylcholine receptor; alpha1/beta1/delta/gamma (Homo sapiens, UniProt P02708+P07510+P11230+Q07001). Kind of test: Binding affinity to human muscle nAChR alpha1beta1gammadelta expressed in human TE-671 cells. It is filed as cell-based. In a few lines:
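Binding carried out in TE-671 cells as the muscle-type receptor source. Affinity reported as Ki, given as the mean.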

For test [5], the target named is T1, Neuronal acetylcholine receptor; alpha4/beta2. Kind of test: Antagonist activity at human nAChR alpha4beta2 expressed in human SH-EP1 cells assessed as calcium flux by fluorescence analysis relative to nicotine. Type of test: functional, cell-based. (A change in cytosolic calcium serves as a functional read-out for many receptors and channels.)
Test [6] has as its target Neuronal acetylcholine receptor; alpha4/beta2 (Rattus norvegicus, UniProt P09483+P12390). Kind of test: Displacement of [3H]-nicotine from rat nAChR alpha4beta2 in rat cortex.
Test [7] has as its target T2, Neuronal acetylcholine receptor; alpha3/beta4. Description: Agonist activity at human ganglionic nAChR alpha3beta4 expressed in human SHSY-5Y cells assessed as calcium flux by fluorescence analysis.
Test [8] shares this target. Description: Agonist activity at human ganglionic nAChR alpha3beta4 expressed in human SHSY-5Y cells assessed as calcium flux by fluorescence analysis relative to nicotine. As to conditions: SH-SY5Y.

SMILES strings stand for the structures.

Chain of Acetylcholine receptor; alpha1/beta1/delta/gamma (P02708 whole entry): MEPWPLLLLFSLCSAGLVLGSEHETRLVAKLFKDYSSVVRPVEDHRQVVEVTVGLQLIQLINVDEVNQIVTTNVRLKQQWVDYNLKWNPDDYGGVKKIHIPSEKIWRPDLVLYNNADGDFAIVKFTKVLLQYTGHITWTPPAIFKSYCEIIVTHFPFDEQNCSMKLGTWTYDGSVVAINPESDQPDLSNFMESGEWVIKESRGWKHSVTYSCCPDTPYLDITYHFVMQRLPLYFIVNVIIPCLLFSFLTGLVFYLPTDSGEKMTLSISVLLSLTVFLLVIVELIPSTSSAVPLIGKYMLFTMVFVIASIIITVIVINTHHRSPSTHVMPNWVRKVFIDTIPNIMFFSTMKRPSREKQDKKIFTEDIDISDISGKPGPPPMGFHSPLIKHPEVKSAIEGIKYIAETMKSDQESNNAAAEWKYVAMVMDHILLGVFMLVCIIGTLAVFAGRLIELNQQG
Chain of Acetylcholine receptor; alpha1/beta1/delta/gamma (P07510 whole entry): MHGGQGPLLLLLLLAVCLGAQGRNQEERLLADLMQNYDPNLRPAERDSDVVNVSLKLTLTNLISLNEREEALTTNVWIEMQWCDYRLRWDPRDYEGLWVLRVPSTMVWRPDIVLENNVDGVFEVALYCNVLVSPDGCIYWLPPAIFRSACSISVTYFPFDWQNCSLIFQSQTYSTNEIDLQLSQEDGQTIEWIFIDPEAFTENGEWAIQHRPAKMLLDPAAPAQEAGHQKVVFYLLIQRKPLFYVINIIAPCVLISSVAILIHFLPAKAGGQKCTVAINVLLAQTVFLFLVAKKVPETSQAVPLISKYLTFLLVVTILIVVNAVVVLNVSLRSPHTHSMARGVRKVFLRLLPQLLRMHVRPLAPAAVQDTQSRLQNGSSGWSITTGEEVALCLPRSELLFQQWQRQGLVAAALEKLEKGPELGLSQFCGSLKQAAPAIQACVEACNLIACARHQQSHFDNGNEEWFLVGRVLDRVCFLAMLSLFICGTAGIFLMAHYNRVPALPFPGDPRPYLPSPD
Chain of Acetylcholine receptor; alpha1/beta1/delta/gamma (P11230 whole entry): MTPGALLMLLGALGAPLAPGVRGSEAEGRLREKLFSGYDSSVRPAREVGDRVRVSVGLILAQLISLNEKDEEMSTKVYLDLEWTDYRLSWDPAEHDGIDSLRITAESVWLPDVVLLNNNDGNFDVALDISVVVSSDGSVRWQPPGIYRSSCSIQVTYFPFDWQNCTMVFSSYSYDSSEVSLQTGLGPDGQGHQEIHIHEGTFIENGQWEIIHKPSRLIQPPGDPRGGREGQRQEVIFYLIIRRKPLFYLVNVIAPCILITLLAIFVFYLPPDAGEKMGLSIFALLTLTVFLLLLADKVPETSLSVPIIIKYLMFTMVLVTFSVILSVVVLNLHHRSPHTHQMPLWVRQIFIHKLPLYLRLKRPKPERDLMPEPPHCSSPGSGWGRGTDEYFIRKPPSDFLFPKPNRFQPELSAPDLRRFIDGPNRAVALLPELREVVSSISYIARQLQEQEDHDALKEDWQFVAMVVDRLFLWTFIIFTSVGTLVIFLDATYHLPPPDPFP
Chain of Acetylcholine receptor; alpha1/beta1/delta/gamma (Q07001 whole entry): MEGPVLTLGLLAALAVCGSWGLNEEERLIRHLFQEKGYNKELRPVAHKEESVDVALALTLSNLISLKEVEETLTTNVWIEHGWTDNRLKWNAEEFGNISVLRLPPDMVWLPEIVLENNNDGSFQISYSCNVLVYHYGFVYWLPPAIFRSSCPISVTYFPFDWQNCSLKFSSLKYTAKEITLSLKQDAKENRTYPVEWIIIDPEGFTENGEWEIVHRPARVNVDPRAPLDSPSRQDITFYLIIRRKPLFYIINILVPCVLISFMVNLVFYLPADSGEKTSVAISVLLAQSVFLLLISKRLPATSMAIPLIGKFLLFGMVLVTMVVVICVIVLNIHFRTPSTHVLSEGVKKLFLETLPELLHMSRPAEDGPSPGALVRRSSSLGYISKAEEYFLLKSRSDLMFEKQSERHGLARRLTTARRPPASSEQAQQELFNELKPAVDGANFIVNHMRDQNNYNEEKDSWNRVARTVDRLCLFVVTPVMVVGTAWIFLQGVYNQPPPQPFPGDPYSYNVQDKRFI
T2 sequence (P30926 whole entry): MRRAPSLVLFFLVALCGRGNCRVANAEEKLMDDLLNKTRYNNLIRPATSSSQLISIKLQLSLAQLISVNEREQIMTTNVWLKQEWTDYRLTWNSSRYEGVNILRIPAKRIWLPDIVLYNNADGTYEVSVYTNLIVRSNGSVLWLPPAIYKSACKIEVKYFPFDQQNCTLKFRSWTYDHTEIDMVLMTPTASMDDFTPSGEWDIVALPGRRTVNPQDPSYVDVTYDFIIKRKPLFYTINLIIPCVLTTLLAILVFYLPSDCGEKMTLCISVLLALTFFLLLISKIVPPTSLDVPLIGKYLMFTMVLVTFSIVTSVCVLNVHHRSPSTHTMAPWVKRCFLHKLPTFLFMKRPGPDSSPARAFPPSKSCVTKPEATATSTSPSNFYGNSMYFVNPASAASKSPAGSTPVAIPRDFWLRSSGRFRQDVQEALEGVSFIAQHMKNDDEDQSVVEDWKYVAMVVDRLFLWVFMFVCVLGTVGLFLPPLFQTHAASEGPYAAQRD
T2 sequence (P32297 whole entry): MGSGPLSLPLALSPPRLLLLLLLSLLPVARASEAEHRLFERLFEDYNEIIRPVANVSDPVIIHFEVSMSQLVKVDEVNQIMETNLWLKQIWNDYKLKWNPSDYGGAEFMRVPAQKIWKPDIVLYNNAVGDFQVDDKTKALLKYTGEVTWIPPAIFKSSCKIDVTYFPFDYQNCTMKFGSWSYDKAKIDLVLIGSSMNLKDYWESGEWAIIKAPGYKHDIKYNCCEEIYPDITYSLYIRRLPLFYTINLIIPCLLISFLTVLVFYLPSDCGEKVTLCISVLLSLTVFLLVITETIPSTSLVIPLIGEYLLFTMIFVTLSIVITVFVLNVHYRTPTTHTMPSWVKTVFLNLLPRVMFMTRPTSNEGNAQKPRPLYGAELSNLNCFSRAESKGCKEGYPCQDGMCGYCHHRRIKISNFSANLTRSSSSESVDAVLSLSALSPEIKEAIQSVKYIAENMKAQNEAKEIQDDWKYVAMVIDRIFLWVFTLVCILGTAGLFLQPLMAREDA
T1 sequence (P17787 whole entry): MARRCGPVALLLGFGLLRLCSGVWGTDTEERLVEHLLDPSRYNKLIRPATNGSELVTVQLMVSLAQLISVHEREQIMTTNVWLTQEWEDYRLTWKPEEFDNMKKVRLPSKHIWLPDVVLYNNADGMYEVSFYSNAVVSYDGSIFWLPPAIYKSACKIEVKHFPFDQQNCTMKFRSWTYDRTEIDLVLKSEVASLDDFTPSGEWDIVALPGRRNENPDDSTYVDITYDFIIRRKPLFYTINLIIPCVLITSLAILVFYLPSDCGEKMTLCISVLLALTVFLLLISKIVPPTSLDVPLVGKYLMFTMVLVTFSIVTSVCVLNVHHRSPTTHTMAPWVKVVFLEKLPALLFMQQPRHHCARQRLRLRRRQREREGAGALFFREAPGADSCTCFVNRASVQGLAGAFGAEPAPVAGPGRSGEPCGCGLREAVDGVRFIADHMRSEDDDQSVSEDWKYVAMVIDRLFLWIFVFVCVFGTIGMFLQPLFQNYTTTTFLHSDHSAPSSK
T1 sequence (P43681 whole entry): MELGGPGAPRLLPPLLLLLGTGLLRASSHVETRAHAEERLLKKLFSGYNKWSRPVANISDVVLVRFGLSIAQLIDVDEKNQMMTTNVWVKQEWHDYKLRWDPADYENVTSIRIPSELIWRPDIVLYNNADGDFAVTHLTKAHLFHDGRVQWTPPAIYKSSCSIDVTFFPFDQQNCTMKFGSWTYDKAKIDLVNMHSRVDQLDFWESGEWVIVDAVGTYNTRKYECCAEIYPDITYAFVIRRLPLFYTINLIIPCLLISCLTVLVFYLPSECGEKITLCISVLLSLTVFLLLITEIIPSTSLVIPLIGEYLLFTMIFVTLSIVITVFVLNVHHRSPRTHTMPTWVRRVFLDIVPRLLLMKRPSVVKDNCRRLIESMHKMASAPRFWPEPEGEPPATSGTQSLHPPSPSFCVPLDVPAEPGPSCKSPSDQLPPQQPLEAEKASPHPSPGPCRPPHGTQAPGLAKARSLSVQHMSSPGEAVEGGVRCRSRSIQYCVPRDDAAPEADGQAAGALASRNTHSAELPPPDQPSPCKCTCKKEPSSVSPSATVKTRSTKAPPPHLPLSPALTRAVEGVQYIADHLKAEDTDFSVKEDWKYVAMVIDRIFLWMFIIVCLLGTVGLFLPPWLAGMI
Chain of Neuronal acetylcholine receptor subunit alpha-7 (P36544 whole entry): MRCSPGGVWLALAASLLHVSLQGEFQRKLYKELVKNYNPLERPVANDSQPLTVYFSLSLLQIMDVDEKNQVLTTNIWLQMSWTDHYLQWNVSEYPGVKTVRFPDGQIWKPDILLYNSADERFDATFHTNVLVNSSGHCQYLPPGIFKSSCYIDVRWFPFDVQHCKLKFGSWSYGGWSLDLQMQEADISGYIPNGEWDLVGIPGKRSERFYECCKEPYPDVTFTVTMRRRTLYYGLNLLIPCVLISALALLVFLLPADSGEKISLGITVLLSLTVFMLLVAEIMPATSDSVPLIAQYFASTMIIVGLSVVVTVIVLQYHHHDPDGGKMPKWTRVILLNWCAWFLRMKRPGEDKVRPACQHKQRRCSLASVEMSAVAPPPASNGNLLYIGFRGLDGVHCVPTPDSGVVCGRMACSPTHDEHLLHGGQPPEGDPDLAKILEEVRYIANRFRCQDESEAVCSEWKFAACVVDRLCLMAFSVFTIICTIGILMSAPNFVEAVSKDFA

Broadly, the Ki is a dissociation constant, usually derived from enzyme kinetics or from competition with a known ligand. A lower Ki goes with tighter binding. Usually Emax stands for the size of the effect at its maximum, as opposed to the concentration needed. The term EC50 denotes the concentration needed to bring the measured effect to its halfway point. Regarding `c1cncc(N2CCC3(CC4CCN3C4)C2)c1` (stereo unspecified), the Ki came to 29 nM in test [1]; 7900 nM in test [2]; 2400 nM in test [3]; 9900 nM in test [4]; 40 nM in test [6]. Besides, the Emax in test [5] amounted to 92%; in test [8], 3.1%. Besides, the EC50 in test [7] came to 31000 nM.
Consider `c1cncc(N2CCC3(CC4CCN3CC4)C2)c1` (stereo unspecified), for which the inhibition constant (Ki) in test [1] stood at 32 nM; in test [2] it was 8000 nM; in test [3], 1100 nM; in test [4], 11000 nM; in test [6], 5.7 nM. The Emax in test [5] came out at 92%; in test [8], 4.2%. The concentration giving a half-maximal response (EC50) in test [7] stood at 6900 nM.
Consider `c1cncc(N2CCC3(C2)C2CCN3CC2)c1` (stereo unspecified), for which the Ki worked out at 10 nM in test [1]; 7600 nM in test [2]; 560 nM in test [3]; 580 nM in test [4]; 34 nM in test [6]. The Emax in test [5] came to 92%; in test [8] it was 29%. Besides, the EC50 in test [7] came to 2600 nM.
Regarding `c1cncc(N2CCC3(CCCN3)C2)c1` (stereo unspecified) [TC-2216], the Ki in test [1] came out at 29 nM; in test [2], 6900 nM; in test [3], 1200 nM; in test [4], 5700 nM; in test [6] it was 75 nM. For the same compound, the concentration giving a half-maximal response (EC50) in test [7] came out at 55000 nM. For the same compound, in test [8], the Emax came to 9.6%.
